# According to ChEMBL document CHEMBL5058577, “EUbOPEN Chemogenomics Library 2 (Multiplex)” (2022):
# Where “and” joins values, the source holds several entries; their conditions need not be identical. Identical values can stand only once.
# Test system: U2OS
# Assay: Multiplex assay against U2OS
# Type: toxicity, cell-based
# Settings: human
# Method in brief: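 Imaging took place on a CQ1 microscope at 37°C and 5% CO2 once compound had been added to live cells stained at seeding with Hoechst33342, BioTracker Green Microtubule Cytoskeleton Dye, MitoTracker Red and Annexin V Alexa Fluor 680. CellPathfinder machine-learning gating classed cells as Hoechst high-intensity objects or normal cells, classed normal cells as having healthy, pyknosed or fragmented nuclei, and classed pyknosed cells as mitotic or apoptotic. Tubulin, mitochondrial-mass and membrane-permeability phenotypes are per cents of the healthy-nucleus cells.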
# [1] = 12 h, 1 µM, compound concentration 1 uM, replicate 1
# [2] = 12 h, 1 µM, compound concentration 1 uM, replicate 2
# [3] = 12 h, 10 µM, compound concentration 10 uM, replicate 1
# [4] = 12 h, 10 µM, compound concentration 10 uM, replicate 2
# [5] = 24 h, 1 µM, compound concentration 1 uM, replicate 1
# [6] = 24 h, 1 µM, compound concentration 1 uM, replicate 2
# [7] = 24 h, 10 µM, compound concentration 10 uM, replicate 1
# [8] = 24 h, 10 µM, compound concentration 10 uM, replicate 2
# [9] = 48 h, 1 µM, compound concentration 1 uM, replicate 1
# [10] = 48 h, 1 µM, compound concentration 1 uM, replicate 2
# [11] = 48 h, 10 µM, compound concentration 10 uM, replicate 1
# [12] = 48 h, 10 µM, compound concentration 10 uM, replicate 2
compound,measurement,setting,value
CCNC1(C(N)=O)CCN(c2ncnc3c2nc(-c2ccccc2Cl)n3-c2ccc(Cl)cc2)CC1 [OTENABANT],Population Apoptotic (%),[1],77%
same,Population Fragmented Nuclei (%),[1],30%
same,Population Healthy Nuclei (%),[1],60%
same,Population Hoechst High Intensity Objects (%),[1],3%
same,Population Membrane Permeable-Phenotype (%),[1],13%
same,Population Mitochondria Different-Phenotype (%),[1],7%
same,Population Mitotic Cells (%),[1],22%
same,Population Normal (%),[1],96%
same,Population Pyknosed Nuclei (%),[1],9%
same,Population Tubulin-Different-Phenotype (%),[1],4%
same,Total Cell Count,[1],254
same,Population Apoptotic (%),[2],85%
same,Population Fragmented Nuclei (%),[2],17%
same,Population Healthy Nuclei (%),[2],74%
same,Population Hoechst High Intensity Objects (%),[2],2%
same,Population Membrane Permeable-Phenotype (%),[2],11%
same,Population Mitochondria Different-Phenotype (%),[2],22%
same,Population Mitotic Cells (%),[2],14%
same,Population Normal (%),[2],97%
same,Population Pyknosed Nuclei (%),[2],7%
same,Population Tubulin-Different-Phenotype (%),[2],10%
same,Total Cell Count,[2],93
same,Population Apoptotic (%),[3],58%
same,Population Fragmented Nuclei (%),[3],31%
same,Population Healthy Nuclei (%),[3],48%
same,Population Hoechst High Intensity Objects (%),[3],6%
same,Population Membrane Permeable-Phenotype (%),[3],81%
same,Population Mitochondria Different-Phenotype (%),[3],63%
same,Population Mitotic Cells (%),[3],41%
same,Population Normal (%),[3],93%
same,Population Pyknosed Nuclei (%),[3],19%
same,Population Tubulin-Different-Phenotype (%),[3],89%
same,Total Cell Count,[3],211
same,Population Apoptotic (%),[4],70%
same,Population Fragmented Nuclei (%),[4],21%
same,Population Healthy Nuclei (%),[4],60%
same,Population Hoechst High Intensity Objects (%),[4],0%
same,Population Membrane Permeable-Phenotype (%),[4],65%
same,Population Mitochondria Different-Phenotype (%),[4],73%
same,Population Mitotic Cells (%),[4],30%
same,Population Normal (%),[4],99%
same,Population Pyknosed Nuclei (%),[4],18%
same,Population Tubulin-Different-Phenotype (%),[4],76%
same,Total Cell Count,[4],112
same,Population Apoptotic (%),[5],79%
same,Population Fragmented Nuclei (%),[5],26%
same,Population Healthy Nuclei (%),[5],61%
same,Population Hoechst High Intensity Objects (%),[5],3%
same,Population Membrane Permeable-Phenotype (%),[5],11%
same,Population Mitochondria Different-Phenotype (%),[5],5%
same,Population Mitotic Cells (%),[5],20%
same,Population Normal (%),[5],96%
same,Population Pyknosed Nuclei (%),[5],11%
same,Population Tubulin-Different-Phenotype (%),[5],7%
same,Total Cell Count,[5],308
same,Population Apoptotic (%),[6],80%
same,Population Fragmented Nuclei (%),[6],24%
same,Population Healthy Nuclei (%),[6],62%
same,Population Hoechst High Intensity Objects (%),[6],4%
same,Population Membrane Permeable-Phenotype (%),[6],15%
same,Population Mitochondria Different-Phenotype (%),[6],15%
same,Population Normal (%),[6],95%
same,Population Pyknosed Nuclei (%),[6],13%
same,Population Tubulin-Different-Phenotype (%),[6],5%
same,Total Cell Count,[6],120
same,Population Apoptotic (%),[7],69%
same,Population Fragmented Nuclei (%),[7],29%
same,Population Healthy Nuclei (%),[7],49%
same,Population Hoechst High Intensity Objects (%),[7],3%
same,Population Membrane Permeable-Phenotype (%),[7],55%
same,Population Mitochondria Different-Phenotype (%),[7],75%
same,Population Mitotic Cells (%),[7],30%
same,Population Normal (%),[7],96%
same,Population Pyknosed Nuclei (%),[7],20%
same,Population Tubulin-Different-Phenotype (%),[7],78%
same,Total Cell Count,[7],218
same,Population Apoptotic (%),[8],80%
same,Population Fragmented Nuclei (%),[8],28%
same,Population Healthy Nuclei (%),[8],53%
same,Population Membrane Permeable-Phenotype (%),[8],47%
same,Population Mitochondria Different-Phenotype (%),[8],72%
same,Population Mitotic Cells (%),[8],20%
same,Population Pyknosed Nuclei (%),[8],18%
same,Population Tubulin-Different-Phenotype (%),[8],62%
same,Total Cell Count,[8],137
same,Population Apoptotic (%),[9],86%
same,Population Fragmented Nuclei (%),[9],24%
same,Population Healthy Nuclei (%),[9],64%
same,Population Hoechst High Intensity Objects (%),[9],1%
same,Population Membrane Permeable-Phenotype (%),[9],7%
same,Population Mitochondria Different-Phenotype (%),[9],4%
same,Population Mitotic Cells (%),[9],13%
same,Population Normal (%),[9],98%
same,Population Pyknosed Nuclei (%),[9],10%
same,Population Tubulin-Different-Phenotype (%),[9],3%
same,Total Cell Count,[9],416
same,Population Apoptotic (%),[10],52%
same,Population Fragmented Nuclei (%),[10],16%
same,Population Healthy Nuclei (%),[10],69%
same,Population Hoechst High Intensity Objects (%),[10],4%
same,Population Membrane Permeable-Phenotype (%),[10],13%
same,Population Mitochondria Different-Phenotype (%),[10],10%
same,Population Mitotic Cells (%),[10],47%
same,Population Normal (%),[10],95%
same,Population Pyknosed Nuclei (%),[10],14%
same,Population Tubulin-Different-Phenotype (%),[10],9%
same,Total Cell Count,[10],137
same,Population Apoptotic (%),[11],86%
same,Population Fragmented Nuclei (%),[11],32%
same,Population Healthy Nuclei (%),[11],43%
same,Population Hoechst High Intensity Objects (%),[11],7%
same,Population Membrane Permeable-Phenotype (%),[11],49%
same,Population Mitochondria Different-Phenotype (%),[11],55%
same,Population Mitotic Cells (%),[11],13%
same,Population Normal (%),[11],92%
same,Population Pyknosed Nuclei (%),[11],23%
same,Population Tubulin-Different-Phenotype (%),[11],51%
same,Total Cell Count,[11],269
same,Population Apoptotic (%),[12],80%
same,Population Fragmented Nuclei (%),[12],29%
same,Population Healthy Nuclei (%),[12],45%
same,Population Hoechst High Intensity Objects (%),[12],10%
same,Population Membrane Permeable-Phenotype (%),[12],43%
same,Population Mitochondria Different-Phenotype (%),[12],66%
same,Population Mitotic Cells (%),[12],20%
same,Population Normal (%),[12],89%
same,Population Pyknosed Nuclei (%),[12],24%
same,Population Tubulin-Different-Phenotype (%),[12],49%
same,Total Cell Count,[12],138
CC(=O)O[C@H]1C(=O)[C@@]2(C)[C@H]([C@H](OC(=O)c3ccccc3)[C@]3(O)C[C@H](OC(=O)[C@H](O)[C@@H](NC(=O)c4ccccc4)c4ccccc4)C(C)=C1C3(C)C)[C@]1(OC(C)=O)CO[C@@H]1C[C@@H]2O [PACLITAXEL],Population Apoptotic (%),[3],64% and 59%
same,Population Fragmented Nuclei (%),[3],28% and 29%
same,Population Healthy Nuclei (%),[3],46% and 43%
same,Population Hoechst High Intensity Objects (%),[3],8% and 3%
same,Population Membrane Permeable-Phenotype (%),[3],23% and 12%
same,Population Mitochondria Different-Phenotype (%),[3],25% and 38%
same,Population Mitotic Cells (%),[3],35% and 40%
same,Population Normal (%),[3],91% and 96%
same,Population Pyknosed Nuclei (%),[3],24% and 26%
same,Population Tubulin-Different-Phenotype (%),[3],16% and 7%
same,Total Cell Count,[3],200 and 236
same,Population Apoptotic (%),[4],71% and 72%
same,Population Fragmented Nuclei (%),[4],16% and 22%
same,Population Healthy Nuclei (%),[4],60% and 63%
same,Population Hoechst High Intensity Objects (%),[4],2%
same,Population Membrane Permeable-Phenotype (%),[4],10% and 4%
same,Population Mitochondria Different-Phenotype (%),[4],30% and 46%
same,Population Mitotic Cells (%),[4],28% and 27%
same,Population Normal (%),[4],97%
same,Population Pyknosed Nuclei (%),[4],23% and 14%
same,Population Tubulin-Different-Phenotype (%),[4],14% and 8%
same,Total Cell Count,[4],94 and 79
same,Population Apoptotic (%),[7],69% and 64%
same,Population Fragmented Nuclei (%),[7],33% and 27%
same,Population Healthy Nuclei (%),[7],36% and 49%
same,Population Hoechst High Intensity Objects (%),[7],4% and 5%
same,Population Membrane Permeable-Phenotype (%),[7],21% and 13%
same,Population Mitochondria Different-Phenotype (%),[7],44% and 34%
same,Population Mitotic Cells (%),[7],30% and 35%
same,Population Normal (%),[7],95% and 94%
same,Population Pyknosed Nuclei (%),[7],29% and 23%
same,Population Tubulin-Different-Phenotype (%),[7],13% and 12%
same,Total Cell Count,[7],198 and 233
same,Population Apoptotic (%),[8],58% and 85%
same,Population Fragmented Nuclei (%),[8],25%
same,Population Healthy Nuclei (%),[8],48% and 50%
same,Population Hoechst High Intensity Objects (%),[8],7%
same,Population Membrane Permeable-Phenotype (%),[8],15% and 9%
same,Population Mitochondria Different-Phenotype (%),[8],52%
same,Population Mitotic Cells (%),[8],41% and 15%
same,Population Normal (%),[8],92%
same,Population Pyknosed Nuclei (%),[8],26% and 24%
same,Population Tubulin-Different-Phenotype (%),[8],18% and 9%
same,Total Cell Count,[8],95 and 90
same,Population Apoptotic (%),[11],76% and 82%
same,Population Fragmented Nuclei (%),[11],35% and 39%
same,Population Healthy Nuclei (%),[11],30% and 25%
same,Population Hoechst High Intensity Objects (%),[11],12% and 13%
same,Population Membrane Permeable-Phenotype (%),[11],27% and 25%
same,Population Mitochondria Different-Phenotype (%),[11],29% and 25%
same,Population Mitotic Cells (%),[11],23% and 17%
same,Population Normal (%),[11],87% and 86%
same,Population Pyknosed Nuclei (%),[11],33% and 34%
same,Population Tubulin-Different-Phenotype (%),[11],16% and 14%
same,Total Cell Count,[11],203 and 246
same,Population Apoptotic (%),[12],70% and 91%
same,Population Fragmented Nuclei (%),[12],27% and 37%
same,Population Healthy Nuclei (%),[12],31% and 34%
same,Population Hoechst High Intensity Objects (%),[12],8% and 15%
same,Population Membrane Permeable-Phenotype (%),[12],14% and 6%
same,Population Mitochondria Different-Phenotype (%),[12],50% and 44%
same,Population Normal (%),[12],91% and 84%
same,Population Pyknosed Nuclei (%),[12],41% and 27%
same,Population Tubulin-Different-Phenotype (%),[12],25% and 13%
same,Total Cell Count,[12],98
